The results in this text go back to ChEMBL document CHEMBL1255509, “Structure-activity relationship of boronic acid derivatives of tyropeptin: proteasome inhibitors” (Bioorg Med Chem Lett, 2010).

Assay [1] is described as follows: Inhibition of trypsin like activity of partially purified human proteasome. It counts as subcellular. The method, boiled down: (§1)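 Purified 20S proteasome isolated from human erythrocytes served as the enzyme source. Inhibition is reported as IC50.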
Assay [2] can be described thus: Cytotoxicity against human RPMI8226 cells. It counts as cell-based. Conditions: RPMI-8226.
Assay [3] can be described thus: Inhibition of caspase like activity of partially purified human proteasome. It counts as subcellular. The method, boiled down:
as §1

Assay [4] in a line: Inhibition of chymotrypsin like activity of partially purified human proteasome. It counts as subcellular. Summed up:
as §1

Regarding `COc1ccc(C[C@H](NC(=O)[C@@H](NC(=O)[C@H](Cc2ccc(OC)cc2)NC(=O)c2cccc3cccnc23)C(C)C)B(O)O)cc1`, the half-maximal inhibitory concentration (IC50) in assay [1] turned out to be 18 µM; in assay [2] it was 0.056 µM; in assay [3] it was 16 µM; in assay [4], 0.093 µM.

Regarding `COc1ccc(C[C@H](NC(=O)[C@@H](NC(=O)[C@H](Cc2ccc(OC)cc2)NC(=O)c2cc(OC)ccn2)C(C)C)B(O)O)cc1`, the IC50 came out at 16 µM in assay [1], 0.013 µM in assay [2], 20 µM in assay [3] and 0.087 µM in assay [4].

On to `COc1ccc(C[C@H](NC(=O)[C@@H](NC(=O)[C@H](Cc2ccc(OC)cc2)NC(=O)c2cc3ccccc3cn2)C(C)C)B(O)O)cc1`, for which the 50% inhibitory concentration (IC50) in assay [1] turned out to be 9 µM; in assay [2] it was 0.093 µM; in assay [3], 11 µM; in assay [4], 0.059 µM.

On to `COc1ccc(C[C@H](NC(=O)[C@@H](NC(=O)[C@H](Cc2ccc(OC)cc2)NC(=O)c2ccncc2)C(C)C)B(O)O)cc1`, for which the IC50 in assay [1] is greater than 40 µM; in assay [2], 0.87 µM; in assay [3], greater than 40 µM; in assay [4] it was 2.3 µM.

Turning to `COc1ccc(C[C@H](NC(=O)[C@@H](NC(=O)[C@H](Cc2ccc(OC)cc2)NC(=O)c2ncccc2OC)C(C)C)B(O)O)cc1`, the IC50 is 31 µM in assay [1], 0.041 µM in assay [2], 26 µM in assay [3] and 0.13 µM in assay [4].

For the molecule `COc1ccc(C[C@H](NC(=O)[C@@H](NC(=O)[C@H](Cc2ccc(OC)cc2)NC(=O)Cc2ccc3ccccc3n2)C(C)C)B(O)O)cc1`, the IC50 was 5.4 µM in assay [1], 0.073 µM in assay [2], 16 µM in assay [3] and 0.1 µM in assay [4].

As to `COc1ccc(C[C@H](NC(=O)[C@@H](NC(=O)[C@H](Cc2ccc(OC)cc2)NC(=O)c2nc(Cl)ccc2Cl)C(C)C)B(O)O)cc1`, the IC50 in assay [1] worked out at 13 µM; in assay [2] it was 0.014 µM; in assay [3], 26 µM; in assay [4], 0.053 µM.

As to `COc1ccc(C[C@H](NC(=O)[C@@H](NC(=O)[C@H](Cc2ccc(OC)cc2)NC(=O)c2ncccc2F)C(C)C)B(O)O)cc1`, the half-inhibitory concentration (IC50) came to 24 µM in assay [1], 0.0049 µM in assay [2], 25 µM in assay [3] and 0.14 µM in assay [4].

On to `COc1ccc(C[C@H](NC(=O)[C@@H](NC(=O)[C@H](Cc2ccc(OC)cc2)NC(=O)c2ccc(Cl)cn2)C(C)C)B(O)O)cc1`, for which the 50% inhibitory concentration (IC50) in assay [1] is 15 µM; in assay [2], 0.039 µM; in assay [3], 16 µM; in assay [4], 0.083 µM.

As for `COc1ccc(C[C@H](NC(=O)[C@@H](NC(=O)[C@H](Cc2ccc(OC)cc2)NC(=O)c2cc(C)ccn2)C(C)C)B(O)O)cc1`, the IC50 in assay [1] is 20 µM; in assay [2], 0.014 µM; in assay [3] it was 30 µM; in assay [4], 0.14 µM.

As for `COc1ccc(C[C@H](NC(=O)[C@@H](NC(=O)[C@H](Cc2ccc(OC)cc2)NC(=O)c2cnc3ccccc3c2)C(C)C)B(O)O)cc1`, the IC50 was 10 µM in assay [1], 0.054 µM in assay [2], 32 µM in assay [3] and 0.056 µM in assay [4].

On to `COc1ccc(C[C@H](NC(=O)[C@@H](NC(=O)[C@H](Cc2ccc(OC)cc2)NC(=O)c2ncccc2C)C(C)C)B(O)O)cc1`, for which the concentration for half-maximal inhibition (IC50) in assay [1] was 20 µM; in assay [2], 0.014 µM; in assay [3], greater than 40 µM; in assay [4], 0.085 µM.

Regarding `COc1ccc(C[C@H](NC(=O)[C@@H](NC(=O)[C@H](Cc2ccc(OC)cc2)NC(=O)c2cc(N(C)C)ccn2)C(C)C)B(O)O)cc1`, the IC50 in assay [1] was 15 µM; in assay [2], 0.044 µM; in assay [3], 21 µM; in assay [4], 0.11 µM.

As to `COc1ccc(C[C@H](NC(=O)[C@@H](NC(=O)[C@H](Cc2ccc(OC)cc2)NC(=O)c2cnccn2)C(C)C)B(O)O)cc1`, the half-inhibitory concentration (IC50) in assay [1] is 19 µM; in assay [2], 0.017 µM; in assay [3], 33 µM; in assay [4], 0.24 µM.

`COc1ccc(C[C@H](NC(=O)[C@@H](NC(=O)[C@H](Cc2ccc(OC)cc2)NC(=O)c2ccc(OC)cn2)C(C)C)B(O)O)cc1`: the IC50 in assay [1] was 14 µM; in assay [2] it was 0.013 µM; in assay [3] it was 21 µM; in assay [4], 0.094 µM.

For the molecule `COc1ccc(C[C@H](NC(=O)[C@@H](NC(=O)[C@H](Cc2ccc(OC)cc2)NC(=O)c2ccc(C(F)(F)F)cn2)C(C)C)B(O)O)cc1`, the half-maximal inhibitory concentration (IC50) in assay [1] is 19 µM; in assay [2], 0.047 µM; in assay [3], 28 µM; in assay [4] it was 0.11 µM.

Regarding `COc1ccc(C[C@H](NC(=O)[C@@H](NC(=O)[C@H](Cc2ccc(OC)cc2)NC(=O)c2cccc(OC)n2)C(C)C)B(O)O)cc1`, the IC50 stood at 21 µM in assay [1], 0.051 µM in assay [2], 35 µM in assay [3] and 0.059 µM in assay [4].

With `COc1ccc(C[C@H](NC(=O)[C@@H](NC(=O)[C@H](Cc2ccc(OC)cc2)NC(=O)c2ncccc2O)C(C)C)B(O)O)cc1`, the 50% inhibitory concentration (IC50) was greater than 40 µM in assay [1], 0.052 µM in assay [2], 29 µM in assay [3] and 0.39 µM in assay [4].

For the molecule `COc1ccc(C[C@H](NC(=O)[C@@H](NC(=O)[C@H](Cc2ccc(OC)cc2)NC(=O)c2ccnc3ccccc23)C(C)C)B(O)O)cc1`, the IC50 in assay [1] came out at 8.6 µM; in assay [2] it was 0.049 µM; in assay [3], 24 µM; in assay [4] it was 0.049 µM.

With `COc1ccc(C[C@H](NC(=O)[C@@H](NC(=O)[C@H](Cc2ccc(OC)cc2)NC(=O)c2ncccc2Cl)C(C)C)B(O)O)cc1`, the concentration for half-maximal inhibition (IC50) was determined as 20 µM in assay [1], 0.0097 µM in assay [2], 20 µM in assay [3] and 0.083 µM in assay [4].

Take `COc1ccc(C[C@H](NC(=O)[C@@H](NC(=O)[C@H](Cc2ccc(OC)cc2)NC(=O)c2nccc3ccccc23)C(C)C)B(O)O)cc1`: the IC50 was found to be 10 µM in assay [1], 0.034 µM in assay [2], 19 µM in assay [3] and 0.041 µM in assay [4].

For the molecule `COc1ccc(C[C@H](NC(=O)[C@@H](NC(=O)[C@H](Cc2ccc(OC)cc2)NC(=O)c2ccc3cnccc3c2)C(C)C)B(O)O)cc1`, the half-inhibitory concentration (IC50) in assay [1] was greater than 40 µM; in assay [2], 0.26 µM; in assay [3] it was greater than 40 µM; in assay [4], 0.38 µM.

With `COc1ccc(C[C@H](NC(=O)[C@@H](NC(=O)[C@H](Cc2ccc(OC)cc2)NC(=O)c2cccc(Cl)n2)C(C)C)B(O)O)cc1`, the IC50 was 10 µM in assay [1], 0.029 µM in assay [2], 23 µM in assay [3] and 0.1 µM in assay [4].

Take `COc1ccc(C[C@H](NC(=O)[C@@H](NC(=O)[C@H](Cc2ccc(OC)cc2)NC(=O)Cc2cccc3ccccc23)C(C)C)B(O)O)cc1`: the half-inhibitory concentration (IC50) was greater than 40 µM in assay [1], 0.028 µM in assay [2], 39 µM in assay [3] and 0.019 µM in assay [4].

With `COc1ccc(C[C@H](NC(=O)CNC(=O)[C@H](Cc2ccc(OC)cc2)NC(=O)c2ccccn2)B(O)O)cc1`, the IC50 in assay [1] was greater than 40 µM; in assay [2] it was 0.024 µM; in assay [3], 34 µM; in assay [4], 0.26 µM.

Consider `COc1ccc(C[C@H](NC(=O)[C@@H](NC(=O)[C@H](Cc2ccc(OC)cc2)NC(=O)c2cc(Br)ccn2)C(C)C)B(O)O)cc1`, for which the IC50 was 14 µM in assay [1], 0.047 µM in assay [2], 17 µM in assay [3] and 0.095 µM in assay [4].

In the case of `COc1ccc(C[C@H](NC(=O)[C@@H](NC(=O)[C@H](Cc2ccc(OC)cc2)NC(=O)c2ccc(Br)cn2)C(C)C)B(O)O)cc1`, the half-maximal inhibitory concentration (IC50) in assay [1] was 14 µM; in assay [2] it was 0.046 µM; in assay [3], 24 µM; in assay [4], 0.093 µM.

Take `COc1ccc(C[C@H](NC(=O)[C@@H](NC(=O)[C@H](Cc2ccc(OC)cc2)NC(=O)c2ccc(C)cn2)C(C)C)B(O)O)cc1`: the 50% inhibitory concentration (IC50) was found to be 14 µM in assay [1], 0.014 µM in assay [2], 30 µM in assay [3] and 0.12 µM in assay [4].

Take `COc1ccc(C[C@H](NC(=O)[C@@H](NC(=O)[C@H](Cc2ccc(OC)cc2)NC(=O)c2ncccc2Br)C(C)C)B(O)O)cc1`: the IC50 was determined as 17 µM in assay [1], 0.013 µM in assay [2], 20 µM in assay [3] and 0.061 µM in assay [4].

For `COc1ccc(C[C@H](NC(=O)[C@@H](NC(=O)[C@H](Cc2ccc(OC)cc2)NC(=O)Cc2cccc(Oc3ccccc3)c2)C(C)C)B(O)O)cc1`, the IC50 was found to be 1.1 µM in assay [1], 0.19 µM in assay [2], 29 µM in assay [3] and 0.0041 µM in assay [4].

In the case of `COc1ccc(C[C@H](NC(=O)[C@@H](NC(=O)[C@H](Cc2ccc(OC)cc2)NC(=O)c2ccccn2)C(C)C)B(O)O)cc1`, the half-maximal inhibitory concentration (IC50) worked out at 40 µM in assay [1], 0.013 µM in assay [2], 23 µM in assay [3] and 0.23 µM in assay [4].

In the case of `COc1ccc(C[C@H](NC(=O)[C@@H](NC(=O)[C@H](Cc2ccc(OC)cc2)NC(=O)c2cccc(F)n2)C(C)C)B(O)O)cc1`, the IC50 amounted to 20 µM in assay [1], 0.015 µM in assay [2], 27 µM in assay [3] and 0.11 µM in assay [4].

With `COc1ccc(C[C@H](NC(=O)[C@@H](NC(=O)[C@H](Cc2ccc(OC)cc2)NC(=O)Cc2ccc3ccccc3c2)C(C)C)B(O)O)cc1`, the half-inhibitory concentration (IC50) was 12 µM in assay [1], 0.17 µM in assay [2], 29 µM in assay [3] and 0.022 µM in assay [4].

On to `COc1ccc(C[C@H](NC(=O)[C@@H](NC(=O)[C@H](Cc2ccc(OC)cc2)NC(=O)c2cc(Cl)ccn2)C(C)C)B(O)O)cc1`, for which the half-inhibitory concentration (IC50) in assay [1] came out at 15 µM; in assay [2], 0.039 µM; in assay [3], 21 µM; in assay [4], 0.088 µM.

In the case of `COc1ccc(C[C@H](NC(=O)[C@H](C)NC(=O)[C@H](Cc2ccc(OC)cc2)NC(=O)c2ccccn2)B(O)O)cc1`, the half-maximal inhibitory concentration (IC50) in assay [1] was greater than 40 µM; in assay [2] it was 0.057 µM; in assay [3], greater than 40 µM; in assay [4] it was 0.11 µM.

As usually defined, the IC50 is the midpoint of a concentration-inhibition curve. A higher IC50 goes with weaker potency.
